The source made the active and inactive calls. The rule behind the calls is not given here.
How the values were obtained:
[1] = target: Sodium-dependent dopamine transporter (Rattus norvegicus, UniProt P23977); assay type: cell membranes, Sprague-Dawley, Brain, Membrane
[2] = target: Sodium-dependent serotonin transporter (Rattus norvegicus, UniProt P31652); experiment: Displacement of [3H]citalopram from SERT in Sprague-Dawley rat brain membranes; assay type: cell membranes, Membrane
Transporter = Transporter (Rattus norvegicus, UniProt Q63380); experiment: Displacement of [3H]nisoxetine from NET in Sprague-Dawley rat brain membranes; assay type: cell membranes, Membrane
[3] = target: Transporter (Rattus norvegicus) (UniProt Q63380); experiment: Displacement of [3H]nisoxetine from NET in Sprague-Dawley rat brain membranes at 10 uM; assay type: cell membranes; details: Membrane
[4] = target: Sodium-dependent dopamine transporter (Rattus norvegicus) (UniProt P23977); experiment: Inhibition of [3H]dopamine uptake at DAT in Sprague-Dawley rat brain membranes at 10 uM; assay type: cell membranes; details: Membrane
[5] = target: Sodium-dependent serotonin transporter (Rattus norvegicus) (UniProt P31652); experiment: Displacement of [3H]citalopram from SERT in Sprague-Dawley rat brain membranes at 10 uM; assay type: cell membranes; details: Membrane
Mus musculus = experiment: Increase in horizontal locomotor activity in mouse measured after 30 mins post 4 hrs drug administration; assay type: functional, organism-based
Procedure, shortened: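 Mice; horizontal locomotor activity counts per min recorded over the first 30 min of each of the 4 h after drug injection. Several doses (mg/kg) were tested to give dose-effect curves. Each point is the average of six mice.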

Chain of Transporter (Rattus norvegicus) (Q63380 as listed by the source): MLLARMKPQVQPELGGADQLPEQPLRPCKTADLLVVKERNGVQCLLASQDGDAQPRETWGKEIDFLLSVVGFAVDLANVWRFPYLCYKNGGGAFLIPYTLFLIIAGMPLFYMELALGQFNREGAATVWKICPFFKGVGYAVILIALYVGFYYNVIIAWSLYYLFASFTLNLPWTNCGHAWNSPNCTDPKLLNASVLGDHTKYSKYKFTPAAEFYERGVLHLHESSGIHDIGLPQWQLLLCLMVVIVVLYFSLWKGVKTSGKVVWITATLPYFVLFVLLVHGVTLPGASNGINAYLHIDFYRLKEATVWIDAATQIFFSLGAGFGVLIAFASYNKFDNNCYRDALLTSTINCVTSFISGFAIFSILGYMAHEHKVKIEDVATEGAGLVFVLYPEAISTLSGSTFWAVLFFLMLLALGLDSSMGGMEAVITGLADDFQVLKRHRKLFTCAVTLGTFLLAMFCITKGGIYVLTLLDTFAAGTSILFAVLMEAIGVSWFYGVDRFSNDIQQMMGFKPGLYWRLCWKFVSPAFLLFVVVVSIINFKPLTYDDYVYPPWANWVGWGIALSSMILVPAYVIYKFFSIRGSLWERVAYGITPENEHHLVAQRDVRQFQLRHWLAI
Chain of Transporter (Q63380 whole entry): as the sequence (Q63380 as listed by the source) above
Chain of Sodium-dependent serotonin transporter (Rattus norvegicus) (P31652 whole entry): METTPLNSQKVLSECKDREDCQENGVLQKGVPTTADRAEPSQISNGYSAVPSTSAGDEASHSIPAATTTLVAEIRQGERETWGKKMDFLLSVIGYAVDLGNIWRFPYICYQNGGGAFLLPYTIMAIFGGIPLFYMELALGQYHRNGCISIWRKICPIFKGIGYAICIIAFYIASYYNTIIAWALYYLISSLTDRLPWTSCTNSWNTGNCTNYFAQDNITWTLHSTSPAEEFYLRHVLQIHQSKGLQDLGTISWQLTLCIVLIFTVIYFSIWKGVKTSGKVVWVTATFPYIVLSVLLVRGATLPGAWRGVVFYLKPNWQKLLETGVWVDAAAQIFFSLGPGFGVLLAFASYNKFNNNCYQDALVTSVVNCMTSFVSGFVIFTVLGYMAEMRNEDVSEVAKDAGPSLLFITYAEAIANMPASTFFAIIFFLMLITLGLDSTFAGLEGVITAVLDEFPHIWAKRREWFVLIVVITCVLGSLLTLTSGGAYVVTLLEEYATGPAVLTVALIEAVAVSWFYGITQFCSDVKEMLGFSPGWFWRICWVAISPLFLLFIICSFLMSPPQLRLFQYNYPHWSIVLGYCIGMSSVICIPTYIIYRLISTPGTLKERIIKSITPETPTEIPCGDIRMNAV
Chain of Sodium-dependent serotonin transporter (P31652 whole entry): as above
Chain of Sodium-dependent dopamine transporter (P23977 whole entry): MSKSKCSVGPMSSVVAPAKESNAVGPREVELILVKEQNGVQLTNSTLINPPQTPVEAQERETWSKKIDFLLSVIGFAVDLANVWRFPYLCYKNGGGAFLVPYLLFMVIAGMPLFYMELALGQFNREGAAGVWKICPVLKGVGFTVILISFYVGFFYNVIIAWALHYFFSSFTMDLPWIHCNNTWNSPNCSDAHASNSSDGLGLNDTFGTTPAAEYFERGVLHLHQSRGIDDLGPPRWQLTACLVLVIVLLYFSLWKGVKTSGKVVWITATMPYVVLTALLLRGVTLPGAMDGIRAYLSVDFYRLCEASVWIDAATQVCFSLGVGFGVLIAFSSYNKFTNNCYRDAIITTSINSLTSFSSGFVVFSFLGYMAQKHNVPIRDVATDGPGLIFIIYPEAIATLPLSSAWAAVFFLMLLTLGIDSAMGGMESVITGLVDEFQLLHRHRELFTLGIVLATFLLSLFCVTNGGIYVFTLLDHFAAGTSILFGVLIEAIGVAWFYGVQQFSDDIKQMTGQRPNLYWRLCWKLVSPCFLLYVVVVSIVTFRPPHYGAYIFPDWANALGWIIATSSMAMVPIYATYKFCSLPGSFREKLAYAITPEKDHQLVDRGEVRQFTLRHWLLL
Chain of Sodium-dependent dopamine transporter (Rattus norvegicus) (P23977 whole entry): as above

| Compound | Ki [1] [µM] | Ki [2] [µM] | Ki (Transporter) [µM] | inhibition [3] | inhibition [4] | inhibition [5] | Activity (Mus musculus) |
| --- | --- | --- | --- | --- | --- | --- | --- |
| CN(C)CC[S+]([O-])C(c1ccc(Cl)cc1)c1ccc(Cl)cc1 (racemic) | 2.89 | 0.406 | 36.2 |  |  |  |  |
| CN(C)C(=O)C[S+]([O-])C(c1ccc(F)cc1)c1ccc(F)cc1 (racemic) |  | 16.2 |  | inactive | inactive |  |  |
| [O-][S+](CCN1CCOCC1)C(c1ccccc1)c1ccccc1 (racemic) |  |  |  | inactive | inactive | inactive |  |
| CN(C)C(=O)C[S+]([O-])C(c1ccc(Cl)cc1)c1ccc(Cl)cc1 (racemic) | 34.6 | 22.3 |  | inactive |  |  |  |
| NC(=O)C[S+]([O-])C(c1ccc(F)cc1)c1ccc(F)cc1 (racemic) | 2.19 |  |  | inactive |  | inactive |  |
| NC(=O)C[S+]([O-])C(c1ccc(Br)cc1)c1ccc(Br)cc1 (racemic) | 0.6 | 10.6 |  | inactive |  |  |  |
| CN(C)C(=O)C[S+]([O-])C(c1ccccc1)c1ccccc1 (racemic) |  |  |  | inactive | inactive | inactive |  |
| NC(=O)C[S+]([O-])C(c1ccccc1)c1ccccc1 (racemic) |  |  |  | inactive |  | inactive | Dose-dependent effect |
| CNC(=O)C[S+]([O-])C(c1ccc(Br)cc1)c1ccc(Br)cc1 (racemic) | 1.65 | 33.2 |  | inactive |  |  |  |
| NC(=O)C[S+]([O-])C(c1ccc(Cl)cc1)c1ccc(Cl)cc1 (racemic) |  | 39 |  | inactive |  |  | Dose-dependent effect |
| CN(C)C(=O)CSC(c1ccc(Cl)cc1)c1ccc(Cl)cc1 | 4.51 | 5.98 | 42.5 |  |  |  |  |
| NC(=O)CSC(c1ccc(F)cc1)c1ccc(F)cc1 | 1.57 |  |  | inactive |  | inactive |  |
| NC(=O)CSC(c1ccc(Cl)cc1)c1ccc(Cl)cc1 | 2.23 | 12.7 |  |  |  |  |  |
| NC(=O)C[S@@+]([O-])C(c1ccccc1)c1ccccc1 |  |  |  | inactive |  | inactive | Dose-dependent effect |
| CN(C)C(=O)CSC(c1ccccc1)c1ccccc1 | 16.5 |  |  | inactive |  | inactive |  |
| CN(C)CC[S+]([O-])C(c1ccccc1)c1ccccc1 (racemic) |  | 45.8 |  | inactive | inactive |  |  |
| O=C(C[S+]([O-])C(c1ccccc1)c1ccccc1)NCCCc1ccccc1 (racemic) | 2.66 |  |  | inactive |  | inactive |  |
| CN(C)C(=O)CSC(c1ccc(Br)cc1)c1ccc(Br)cc1 | 2.45 | 3.21 | 19.2 |  |  |  |  |
| CN(C)C(=O)C[S+]([O-])C(c1ccc(Br)cc1)c1ccc(Br)cc1 (racemic) | 21.3 | 14.2 |  | inactive |  |  |  |
| NC(=O)CSC(c1ccc(Br)cc1)c1ccc(Br)cc1 | 1.93 | 2.2 | 77.7 |  |  |  |  |
| NC(=O)C[S@+]([O-])C(c1ccccc1)c1ccccc1 |  |  |  | inactive |  | inactive | Dose-dependent effect |
| CN(C)C(=O)CSC(c1ccc(F)cc1)c1ccc(F)cc1 | 9.51 | 25.9 |  | inactive |  |  |  |
| CNC(=O)C[S+]([O-])C(c1ccc(Cl)cc1)c1ccc(Cl)cc1 (racemic) | 2.44 |  |  | inactive |  | inactive |  |
